Source: ChEMBL document CHEMBL1949585, “Design, synthesis and evaluation of telomerase inhibitory, hTERT repressing, and anti-proliferation activities of symmetrical 1,8-disubstituted amidoanthraquinones” (Eur J Med Chem, 2012)

Experiments:
[1] = Cytotoxicity against human H1299 cells assessed as cell growth at 1 uM after 48 hrs by MTT assay; type: functional; conditions: NCI-H1299, 48 h, read-out: Activity
Method in brief: (§1)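 H1299 non-small lung cancer cells were grown in RPMI 1640 with 10% FBS and penicillin/streptomycin at 37 °C in 5% CO2. About 2×10³ cells were seeded per well and held 24 h, then washed with PBS and given fresh medium. Compound, freshly dissolved in DMSO and diluted in complete medium, was added for 48 h. MTT was read at 550 nm after SDS/DMF lysis at 37 °C for 16 h. Values are from three experiments, untreated = 100%, ±SD.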

[2] = Cytotoxicity against human H1299 cells assessed as cell growth at 10 uM after 48 hrs by MTT assay; type: functional; conditions: NCI-H1299, 48 h, read-out: Activity; method in brief: as §1
[3] = Cytotoxicity against human H1299 cells assessed as cell growth at 100 uM after 48 hrs by MTT assay; type: functional; conditions: NCI-H1299, 48 h, read-out: Activity; method in brief: as §1
[4] = Inhibition of human TERT expression in H1299 cells at 1 uM after 24 hrs by secreted alkaline phosphatase reporter gene assay relative to control; values are per cent of control; conditions: NCI-H1299
[5] = Inhibition of human TERT expression in H1299 cells at 10 uM after 24 hrs by secreted alkaline phosphatase reporter gene assay relative to control; values are per cent of control; conditions: NCI-H1299
[6] = Inhibition of human TERT expression in H1299 cells at 100 uM after 24 hrs by secreted alkaline phosphatase reporter gene assay relative to control; values are per cent of control; conditions: NCI-H1299

SMILES	growth at 1 µM [1] [%]	growth at 10 µM [2] [%]	growth at 100 µM [3] [%]	level, % of control [4] [%]	level, % of control [5] [%]	level, % of control [6] [%]
COC(=O)[C@H](COC(C)(C)C)NCC(=O)Nc1cccc2c1C(=O)c1c(NC(=O)CN[C@@H](COC(C)(C)C)C(=O)OC)cccc1C2=O	127	128	91	98	94	98
CCCN(CCC)CCC(=O)Nc1cccc2c1C(=O)c1c(NC(=O)CCN(CCC)CCC)cccc1C2=O	94	99	22	100	100	4
CC(C)CNCCC(=O)Nc1cccc2c1C(=O)c1c(NC(=O)CCNCC(C)C)cccc1C2=O	73	4	0	96	29	0
CCCN(C)CC(=O)Nc1cccc2c1C(=O)c1c(NC(=O)CN(C)CCC)cccc1C2=O	108	108	97	85	87	45
CCN(C)CC(=O)Nc1cccc2c1C(=O)c1c(NC(=O)CN(C)CC)cccc1C2=O	100	101	73	102	95	20
O=C(CCNCc1cc(F)cc(F)c1)Nc1cccc2c1C(=O)c1c(NC(=O)CCNCc3cc(F)cc(F)c3)cccc1C2=O	93	87	6	98	100	3
CCNCC(=O)Nc1cccc2c1C(=O)c1c(NC(=O)CNCC)cccc1C2=O	106	87	17	103	92	2
CNCCC(=O)Nc1cccc2c1C(=O)c1c(NC(=O)CCNC)cccc1C2=O	117	107	33	101	97	22
CCN(C)CCC(=O)Nc1cccc2c1C(=O)c1c(NC(=O)CCN(C)CC)cccc1C2=O	96	23	12	110	19	0
COC(=O)[C@@H](C)NCC(=O)Nc1cccc2c1C(=O)c1c(NC(=O)CN[C@H](C)C(=O)OC)cccc1C2=O	56	50	10	83	74	66
COC(=O)[C@H](C)NCC(=O)Nc1cccc2c1C(=O)c1c(NC(=O)CN[C@@H](C)C(=O)OC)cccc1C2=O	98	104	96	99	93	67
COc1cccc2c1C(=O)c1c(O)c3c(c(O)c1C2=O)C[C@@](O)(C(=O)CO)C[C@@H]3O[C@H]1C[C@H](N)[C@H](O)[C@H](C)O1 [DOXORUBICIN]	17	0	0	33	13	5
CCCN(CCC)CC(=O)Nc1cccc2c1C(=O)c1c(NC(=O)CN(CCC)CCC)cccc1C2=O	90	76	66	105	101	94
CN(C)CCC(=O)Nc1cccc2c1C(=O)c1c(NC(=O)CCN(C)C)cccc1C2=O	93	24	11	87	20	0
